The target in data set [1] is T1, Arachidonate 5-lipoxygenase-activating protein (Homo sapiens) (UniProt P20292).
T1 sequence (whole entry): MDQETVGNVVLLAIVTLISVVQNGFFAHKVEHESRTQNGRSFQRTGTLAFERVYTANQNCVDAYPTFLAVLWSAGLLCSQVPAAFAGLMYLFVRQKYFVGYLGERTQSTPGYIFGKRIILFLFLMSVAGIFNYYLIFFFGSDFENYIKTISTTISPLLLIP
Description: Inhibition of FLAP in Ca+2 ionophore A23187 stimulated human neutrophils assessed as remaining 5-LO activity preincubated for 15 mins at 10 uM measured after 10 mins by RP-HPLC analysis.

The target in data set [2] is T2, Arachidonate 5-lipoxygenase-activating protein (Homo sapiens, UniProt P20292).
T2 sequence (P20292 whole entry): T1 sequence (whole entry)
Description: Inhibition of FLAP in Ca+2 ionophore A23187 stimulated human neutrophils assessed as 5-LO product formation preincubated for 15 mins measured after 10 mins by RP-HPLC analysis.

Data set [3] can be described thus: Acute cytotoxicity against human neutrophils assessed as cell viability measured for 30 mins by trypan blue exclusion method. It is filed as cell-based. The note with it: neutrophil, 0.5 h. In outline:
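Neutrophils isolated from healthy donor blood by dextran sedimentation and Nycoprep centrifugation, then resuspended in PBS pH 7.4 with 1 mg/ml glucose and 1 mM CaCl₂. Cells were kept 30 min at 37 °C with compound, and cell integrity was read by trypan blue exclusion on an automated counter.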

The target of data set [4] is T3, Polyunsaturated fatty acid 5-lipoxygenase (Homo sapiens, UniProt P09917).
T3 sequence (P09917 whole entry): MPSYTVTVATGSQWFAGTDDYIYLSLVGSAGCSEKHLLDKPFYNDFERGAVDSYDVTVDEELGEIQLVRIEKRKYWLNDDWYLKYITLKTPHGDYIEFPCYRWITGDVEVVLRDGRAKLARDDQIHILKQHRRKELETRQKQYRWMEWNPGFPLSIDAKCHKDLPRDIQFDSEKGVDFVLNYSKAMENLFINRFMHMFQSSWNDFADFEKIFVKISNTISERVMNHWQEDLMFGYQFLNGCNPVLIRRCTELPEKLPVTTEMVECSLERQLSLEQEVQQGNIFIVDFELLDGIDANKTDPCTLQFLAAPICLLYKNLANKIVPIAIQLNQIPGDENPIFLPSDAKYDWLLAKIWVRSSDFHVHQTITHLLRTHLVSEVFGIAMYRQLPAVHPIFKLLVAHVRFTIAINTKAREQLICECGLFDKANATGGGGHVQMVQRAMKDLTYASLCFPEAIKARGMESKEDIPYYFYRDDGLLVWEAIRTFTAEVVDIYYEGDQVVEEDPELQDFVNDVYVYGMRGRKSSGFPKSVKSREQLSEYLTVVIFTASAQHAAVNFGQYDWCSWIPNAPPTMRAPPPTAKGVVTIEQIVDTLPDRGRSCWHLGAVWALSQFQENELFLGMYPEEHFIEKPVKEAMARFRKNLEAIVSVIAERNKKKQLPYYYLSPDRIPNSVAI
Description: Inhibition of recombinant human 5-LO expressed in Escherichia coli BL21 assessed as 5-LO product formation preincubated for 15 mins followed by addition of arachidonic acid as substrate measured after 10 mins by RP-HPLC analysis. In outline:
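Semi-purified 5-LO was diluted in ice-cold PBS with 1 mM EDTA and 1 mM ATP, then held 15 min at 4 °C with compound or 0.1% DMSO. After a 30 s prewarm at 37 °C, 2 mM CaCl₂ plus 20 arachidonic acid were added for 10 min at 37 °C. The reaction was stopped with methanol, and LTB₄ all-trans isomers plus 5-H(P)ETE were read by RP-HPLC. IC₅₀ is n = 3–4 in duplicates.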

A value given as a limit tells only on which side of the number the result lay.

The term IC50 denotes the concentration that inhibits the measured activity by half. In the case of `O=C(O)c1noc(-c2ccc(OCc3ccccn3)cc2)c1-c1ccc(Cl)cc1`, the Activity in data set [1] was 8.4%; in data set [3], “Non-toxic”. Also, the IC50 in data set [2] came out at 4100 nM.

As for `O=C(O)c1noc(-c2ccc(OCc3nc4ccccc4s3)cc2)c1-c1ccc(Cl)cc1`, the Activity is 2% in data set [1] and “Non-toxic” in data set [3]. For the same compound, the IC50 was 240 nM in data set [2] and > 10000 nM in data set [4].

Regarding `O=C(O)c1noc(-c2ccc(OCc3ccccc3Cl)cc2)c1-c1ccc(Cl)cc1`, the Activity in data set [1] was 5.1%; in data set [3], “Non-toxic”. Moreover, in data set [2], the IC50 stood at 1200 nM.

In the case of `O=C(O)c1noc(-c2ccc(OCc3cccc(F)c3)cc2)c1-c1ccc(Cl)cc1`, the figures for the Activity in data set [1] and in data set [3] were 19.6% and “Non-toxic”, respectively. For the same compound, the IC50 in data set [2] stood at 1300 nM.

On to `CC(c1cc2ccccc2s1)N(O)C(N)=O` (stereo not drawn) [ZILEUTON], for which the figures for the Activity in data set [1] and in data set [3] were 6.7% and “Non-toxic”, respectively.

As to `CCOC(=O)c1noc(-c2ccc(OCc3ccc(C)cc3)cc2)c1-c1ccc(Cl)cc1`, the figures for the Activity in data set [1] and in data set [3] were 61.4% and “Non-toxic”, respectively.

In the case of `CCOC(=O)c1noc(-c2ccc(OCc3cccc(F)c3)cc2)c1-c1ccc(Cl)cc1`, the Activity is 55.3% in data set [1] and “Non-toxic” in data set [3].

Consider `CCOC(=O)c1noc(-c2ccc(OCc3ccccc3C)cc2)c1-c1ccc(Cl)cc1`, for which the Activity in data set [1] is 71.9%; in data set [3] it was “Non-toxic”. In data set [2], the IC50 is > 10000 nM.

On to `N#Cc1cccc(COc2ccc(-c3onc(C(=O)O)c3-c3ccc(Cl)cc3)cc2)c1`, for which the Activity was 6.9% in data set [1] and “Non-toxic” in data set [3]. Further, in data set [2], the IC50 worked out at 4100 nM.

Take `Cc1ccc(COc2ccc(-c3onc(C(=O)O)c3-c3ccc(Cl)cc3)cc2)cc1`: the Activity in data set [1] was 15.7%; in data set [3], “Non-toxic”. The IC50 in data set [2] stood at 1400 nM.

For the compound `O=C(O)c1noc(-c2ccc(OCc3ccc4ccccc4n3)cc2)c1-c1ccc(Cl)cc1`, the Activity is 2.7% in data set [1] and “Non-toxic” in data set [3]. Moreover, in data set [2], the IC50 was 240 nM.

Turning to `COc1cc(OCc2ccccc2C)ccc1-c1onc(C)c1-c1ccc(Cl)cc1`, the Activity in data set [1] was 81.3%; in data set [3], “Non-toxic”.

With `O=C(O)c1noc(-c2ccc(OCc3ccccc3C(F)(F)F)cc2)c1-c1ccc(Cl)cc1`, the Activity was 5.5% in data set [1] and “Non-toxic” in data set [3]. For the same compound, the IC50 in data set [2] worked out at 770 nM.

With `Cc1ccccc1COc1ccc(-c2onc(C)c2-c2ccc(Cl)cc2)cc1`, the Activity in data set [1] was 102%; in data set [3], “Non-toxic”.

Consider `Cc1ccccc1COc1ccc(-c2onc(C)c2-c2ccc(Cl)cc2)c(O)c1`, for which the figures for the Activity in data set [1] and in data set [3] were 3% and “Non-toxic”, respectively.

As for `Cc1ccccc1COc1ccc(-c2onc(C(=O)O)c2-c2ccc(Cl)cc2)cc1`, the Activity is 13.1% in data set [1] and “Non-toxic” in data set [3]. Besides, the IC50 in data set [2] is 1700 nM.
